Assay results reported in ChEMBL document CHEMBL6182829, “Developing peptide-based fusion inhibitors as an antiviral strategy utilizing coronin 1 as a template” (RSC Med Chem, 2025).
Calls of active or inactive are those of the source. The calls are words filed in the database; no cut-off is given here. Where a SMILES comes first, the peptide text is derived from it.

Key:
Lipid bilayer [1] = assay: Inhibition of PEG-induced DOPC/DOPE/DOPG/CH (50/30/10/10 mol%) small unilamellar vesicles assessed as content leakage at 1:100 compound: lipid concentration preincubated for 10 mins followed by PEG addition by fluorescence based analysis (reference value: 13.6 +/- 0.5 %)
Method in brief: (§1)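 Leakage read as loss of fluorescence from vesicles co-encapsulating 8 mM TbCl3 and 80 mM DPA, external probe removed. Lipid 200 μM; peptide 2 μM added 10 min before 6% (w/v) PEG at 37 °C. 100% leakage set with 0.1% (w/v) Triton X-100.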

Lipid bilayer [2] = assay: Inhibition of PEG-induced DOPC/DOPE/DOPG/CH (40/30/10/20 mol%) small unilamellar vesicles assessed as content leakage at 1:100 compound: lipid concentration preincubated for 10 mins followed by PEG addition by spectrofluorometric analysis; method in brief: as §1
Lipid bilayer [3] = assay: Disruption of interfacial region in DOPC/DOPE/DOPG (60/30/10 mol%) small unilamellar vesicles at 2 to 10 uM by TMA-DPH based fluorescence anisotropy; details: dose 2-10 µM
Method in brief: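 TMA-DPH steady-state anisotropy in SUVs (200 μM total lipid) across a range of peptide concentrations. Excitation 360 nm, emission 428 nm, 5 nm slits. Buffer 10 mM TES, 100 mM NaCl, 1 mM CaCl2, 1 mM EDTA, pH 7.4, 37 °C. Anisotropy from polarised intensities with G-factor correction; mean ± S.E. of at least three measurements.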

Lipid bilayer [4] = assay: Binding affinity to DOPC/DOPE/DOPG/CH (40/30/10/20 mol%) small unilamellar vesicles assessed as membrane organization and dynamic by measuring increase in fluorescence intensity at 1:100 compound: lipid concentration by tryptophan fluorescence based spectrofluorometric analysis
Method in brief: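 Tryptophan fluorescence spectra of the peptide recorded in buffer and with SUVs. Lipid:peptide 100:1, total lipid 200 μM, in 10 mM TES, 100 mM NaCl, 1 mM CaCl2, 1 mM EDTA, pH 7.4. At least three independent measurements averaged.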

Lipid bilayer [5] = assay: Inhibition of PEG-induced DOPC/DOPE/DOPG/CH (40/30/10/20 mol%) small unilamellar vesicles assessed as content mixing at 1:100 compound: lipid concentration preincubated for 10 mins followed by PEG addition by spectrofluorometric analysis relative to control
Method in brief: (§2)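 Content mixing by Tb3+/DPA complex fluorescence. Vesicles loaded with 8 mM TbCl3 or 80 mM DPA, external probe removed by gel filtration. Mixed 1:1 at 200 μM lipid; peptide 2 μM added 10 min before 6% (w/v) PEG, 37 °C. Normalised to co-encapsulated and detergent-treated samples.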

Lipid bilayer [6] = assay: Inhibition of PEG-induced DOPC/DOPE/DOPG (60/30/10 mol%) small unilamellar vesicles assessed as content mixing at 1:100 compound: lipid concentration preincubated for 10 mins followed by PEG addition by fluorescence based analysis (reference value: 16.7 +/- 0.6 %); method in brief: as §2
Lipid bilayer [7] = assay: Inhibition of PEG-induced DOPC/DOPE/DOPG/CH (40/30/10/20 mol%) small unilamellar vesicle assessed as content mixing at 1:100 compound: lipid concentration preincubated for 10 mins followed by PEG addition by fluorescence based analysis (reference value: 23.0 +/- 0.9 %); method in brief: as §2
Lipid bilayer [8] = assay: Inhibition of PEG-induced DOPC/DOPE/DOPG/CH (50/30/10/10 mol%) small unilamellar vesicles assessed as content mixing at 1:100 compound: lipid concentration preincubated for 10 mins followed by PEG addition by fluorescence based analysis (reference value: 11.4 +/- 0.4 %); method in brief: as §2
Influenza A virus H3N2 [9] = assay: Antiviral activity against Influenza A virus X-31 (H3N2) infected in human A549 cells assessed as reduction in virus-induced cytopathic effect preincubated for 48 hrs followed by viral infection for 45 mins by light microscopic analysis; format: functional, organism-based; details: time 2925.0 min
Method in brief: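 A549 cells infected with virus–peptide mixtures at increasing peptide concentrations, then assessed by light microscopy for cytopathic effect 48 h after infection.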

Lipid bilayer [10] = assay: Inhibition of PEG-induced DOPC/DOPE/DOPG/CH (50/30/10/10 mol%) small unilamellar vesicles assessed as increase in lipid mixing at 1:100 compound: lipid concentration preincubated for 10 mins followed by PEG addition by spectrofluorometric analysis relative to control
Method in brief: (§3)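 Lipid mixing followed as FRET dilution. Vesicles carrying 0.8 mol% NBD-PE and Rh-PE mixed 1:9 with probe-free vesicles at 200 μM lipid. Peptide 2 μM added 10 min before 6% (w/v) PEG at 37 °C. NBD donor intensity rise recorded over time; TX-100 defines complete mixing.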

Lipid bilayer [11] = assay: Reduction of apparent rotational correlation time in DOPC/DOPE/DOPG/CH (40/30/10/20 mol%) small unilamellar vesicles at 2 to 10 uM by TMA-DPH anisotropy analysis; details: dose 2-10 µM
Method in brief: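 Apparent rotational correlation time of TMA-DPH from the Perrin equation, combining steady-state anisotropy and mean lifetime with r0 = 0.4. SUVs at 200 μM lipid with varying peptide, in TES/NaCl/CaCl2/EDTA buffer pH 7.4 at 37 °C; at least three measurements.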

Lipid bilayer [12] = assay: Inhibition of PEG-induced DOPC/DOPE/DOPG/CH (40/30/10/20 mol%) small unilamellar vesicles assessed as lipid mixing at 1:100 compound: lipid concentration preincubated for 10 mins followed by PEG addition by spectrofluorometric analysis (reference value: 92.7 +/- 3.7 %); method in brief: as §3
Lipid bilayer [13] = assay: Inhibition of PEG-induced DOPC/DOPE/DOPG (60/30/10 mol%) small unilamellar vesicles assessed as lipid mixing at 1:100 compound: lipid concentration preincubated for 10 mins followed by PEG addition by spectrofluorometric analysis (reference value: 57.4 +/- 2.2 %); method in brief: as §3
Lipid bilayer [14] = assay: Inhibition of PEG-induced DOPC/DOPE/DOPG (60/30/10 mol%) small unilamellar vesicle assessed as content leakage at 1:100 compound: lipid concentration preincubated for 10 mins followed by PEG addition by fluorescence based analysis (reference value: 11.7 +/- 0.4 %); method in brief: as §1
Influenza A virus H3N2 [15] = assay: Antiviral activity against Influenza A virus X-31 (H3N2) infected in MDCK cells assessed as reduction in viral M1 protein expression level incubated for 48 hrs post infection by Western blot analysis; format: functional, organism-based
Method in brief: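 Cells seeded at 0.25 × 10^6 per well and co-infected with virus–peptide mixtures as in the CPE assay. Lysed in RIPA with protease inhibitor 48 h post-infection, protein by BCA. Run on 12% SDS-PAGE, transferred to PVDF, blocked in 3% milk. Probed with anti-M1 (1:1000) and HRP anti-mouse IgG (1:10 000); β-actin as loading control after stripping.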

Lipid bilayer [16] = assay: Inhibition of PEG-induced DOPC/DOPE/DOPG/CH (40/30/10/20 mol%) (20 CH) small unilamellar vesicles fusion assessed as content mixing at 1:100 compound: lipid concentration preincubated for 10 mins followed by PEG addition by spectrofluorometric analysis; method in brief: as §2

Q: Which inhibition (Lipid bilayer [1]) does the source give for `CC[C@H](C)[C@H](NC(=O)[C@H](CC(C)C)NC(=O)[C@H](C)NC(=O)[C@@H](NC(=O)[C@H](Cc1ccccc1)NC(=O)[C@H](CCCCN)NC(=O)[C@@H]1CCCN1C(=O)[C@H](CC(N)=O)NC(=O)[C@@H](NC(=O)[C@H](C)NC(=O)[C@H](CS)NC(=O)[C@H](Cc1ccccc1)NC(=O)CNC(=O)[C@H](CO)NC(=O)[C@H](CC(=O)O)NC(=O)[C@H](Cc1c[nH]c2ccccc12)NC(=O)[C@@H](NC(=O)[C@@H](N)[C@@H](C)O)[C@@H](C)O)C(C)C)C(C)C)C(=O)N[C@@H](CS)C(=O)N[C@@H](CC(=O)O)C(=O)N[C@@H](Cc1c[nH]c2ccccc12)C(=O)N[C@@H](CO)C(=O)NCC(=O)O` (H-TTWDSGFCAVNPKFVALICDWSG-OH) here?
A: The inhibition was 8.3%.

Q: And the inhibition (Lipid bilayer [2])?
A: Its inhibition is “inactive”.

Q: And the Activity (Lipid bilayer [3])?
A: Its Activity is “Active”.

Q: What about the Activity (Lipid bilayer [4]) of the same compound?
A: The Activity was “Active”.

Q: And the inhibition (Lipid bilayer [5])?
A: The inhibition was 33%.

Q: And the inhibition (Lipid bilayer [6])?
A: The inhibition was 9.8%.

Q: What about the inhibition (Lipid bilayer [7]) of the same compound?
A: The inhibition was 15.5%.

Q: What about the inhibition (Lipid bilayer [8]) of the same compound?
A: Its inhibition is 8.1%.

Q: What about the Activity (Influenza A virus H3N2 [9]) of the same compound?
A: The Activity was “Dose-dependent-effect”.

Q: And the inhibition (Lipid bilayer [10])?
A: Its inhibition is 6%.

Q: What about the Activity (Lipid bilayer [11]) of the same compound?
A: Its Activity is “Active”.

Q: What about the inhibition (Lipid bilayer [12]) of the same compound?
A: The inhibition was 100%.

Q: And the inhibition (Lipid bilayer [13])?
A: The inhibition was 69%.

Q: What about the inhibition (Lipid bilayer [14]) of the same compound?
A: Its inhibition is 8.7%.

Q: And the Activity (Influenza A virus H3N2 [15])?
A: The Activity was “Dose-dependent-effect”.

Q: And the inhibition (Lipid bilayer [16])?
A: The inhibition was “Active”.
